Active and inactive are the calls of the source. The calls are words filed in the database; no cut-off is given here.
How the values were obtained:
[1] = test system: Mus musculus; assay: Protection against LPS-induced C57BL/6 mouse model of acute lung injury assessed as reduction in protein level in BALF at 20 mg/kg, po administered 3 times for every 12 hrs followed by LPS stimulation at 5 mg/kg and measured after 6 hrs; type: functional, organism-based; settings: time 30.0 hrs
In short: (§1)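 C57BL/6 mice, 6 per group. Gavaged at 20 mg/kg three times at 12 h intervals; controls received saline, and dexamethasone 20 mg/kg served as reference. After the last dose, LPS 5 mg/kg given intratracheally. At 6 h, blood collected for serum IL-6 by ELISA. Left lung lavaged with 3 × 200 μL saline, and BALF assayed for IL-6, total protein and neutrophil count. Mean ± SEM, n = 6.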

[2] = test system: J774.A1; assay: Inhibition of LPS-induced MAPK activation in mouse J774.A1 cells assessed as reduction in p38 phosphorylation at 5 to 20 uM pretreated for 2 hrs followed by LPS stimulation and measured after 30 mins by Western blot analysis; type: cell-based; settings: dose 5-20 µM, time 2.5 hrs
In short: (§2)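 J774A.1 macrophages pretreated with 20, 10 or 5 μM for 2 h, then LPS 0.5 μg/mL for 30 min. RIPA lysates quantified by Bradford. 40 μg run on 12.5 % SDS-PAGE and transferred to PVDF. Blocked 1.5 h in BSA, primary antibody overnight at 4 °C, secondary 2 h at room temperature, detected by ECL.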

[3] = test system: Mus musculus; assay: (§3) Antiinflammatory activity in DSS-induced male C57BL/6 mouse model of inflammatory bowel disease assessed as normal appearance of goblet cells at 20 mg/kg, IG administered with compound and DSS for 7 days followed by DSS replacement with distilled water for 3 days by H and E staining based analysis; type: functional, organism-based; settings: time 10.0 day
[4] = biological target: T1, Inhibitor of nuclear factor kappa-B kinase subunit beta (Homo sapiens) (UniProt O14920); assay: Inhibition of IKKbeta (unknown origin) at 10 uM relative to control
T1 sequence (whole entry): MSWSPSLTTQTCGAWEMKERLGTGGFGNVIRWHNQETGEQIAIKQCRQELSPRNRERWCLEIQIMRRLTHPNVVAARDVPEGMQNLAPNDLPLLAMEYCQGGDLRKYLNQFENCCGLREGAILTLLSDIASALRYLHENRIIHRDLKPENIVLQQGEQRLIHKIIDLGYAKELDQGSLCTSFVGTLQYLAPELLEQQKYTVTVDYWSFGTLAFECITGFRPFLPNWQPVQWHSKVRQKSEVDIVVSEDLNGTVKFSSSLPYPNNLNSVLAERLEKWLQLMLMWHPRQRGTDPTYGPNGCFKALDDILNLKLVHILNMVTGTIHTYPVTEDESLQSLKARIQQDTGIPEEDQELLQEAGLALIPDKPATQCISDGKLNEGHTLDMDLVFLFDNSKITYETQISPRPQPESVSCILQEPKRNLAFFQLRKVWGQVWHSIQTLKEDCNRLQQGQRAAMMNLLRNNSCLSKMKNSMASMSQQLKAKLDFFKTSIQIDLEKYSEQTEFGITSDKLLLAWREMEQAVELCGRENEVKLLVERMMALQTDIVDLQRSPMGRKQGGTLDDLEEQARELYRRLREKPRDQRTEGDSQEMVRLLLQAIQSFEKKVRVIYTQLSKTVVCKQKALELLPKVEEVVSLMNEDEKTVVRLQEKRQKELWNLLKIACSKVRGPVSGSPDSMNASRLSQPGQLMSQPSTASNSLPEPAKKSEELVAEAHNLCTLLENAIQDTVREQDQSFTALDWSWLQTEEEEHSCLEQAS

[5] = Acute toxicity in male ICR mouse assessed as histopathological changes in spleen at 500 to 1000 mg/kg, po administered daily for 10 days by H and E staining based analysis; type: organism-based; settings: in vivo, 240 h, dose 500-1000 mg/kg, time 10 day
In short: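 Male ICR mice (8 weeks, 30 g ± 2 g), acclimatised 1 week, randomised into 1000 mg/kg, 500 mg/kg and untreated control groups (n = 24 total). Dosed by daily gavage, compound dissolved in 0.5 % DMSO then added to normal saline. Body weight and behaviour recorded daily. Euthanised after 10 days; heart, liver, spleen, lung and kidney examined by H&E staining.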

[6] = test system: Mus musculus; assay: as §3, with “reduction in red and white pulp merging in spleen” for “normal appearance of goblet cells”; type: functional, organism-based; settings: time 10.0 day
[7] = test system: Mus musculus; assay: Protection against LPS-induced C57BL/6 mouse model of acute lung injury assessed as reduction in number of neutrophils in BALF at 20 mg/kg, po administered 3 times for every 12 hrs followed by LPS stimulation at 5 mg/kg and measured after 6 hrs; type: functional, organism-based; settings: time 30.0 hrs; in short: as §1
[8] = test system: Mus musculus; assay: Protection against LPS-induced C57BL/6 mouse model of acute lung injury assessed as reduction in IL-6 level in serum at 20 mg/kg, po administered 3 times for every 12 hrs followed by LPS stimulation at 5 mg/kg and measured after 6 hrs by ELISA; type: functional, organism-based; settings: time 30.0 hrs; in short: as §1
[9] = Cmax in male Sprague-Dawley rat at 1 mg/kg, iv measured upto 24 hrs by triple quadrupole mass spectrometric analysis; type: ADME, organism-based; settings: in vivo
In short: (§4)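 Male SD rats (8 weeks, 200 g ± 20 g), n = 3 per route. Oral: 10 mg/kg by gavage in 0.05 % DMSO/normal saline, tail-vein blood at 13 times from 10 min to 24 h. IV: 1 mg/kg tail vein in 5 % DMSO/30 % PEG400/65 % saline, 14 samples from 5 min to 24 h. Heparinised plasma precipitated with acetonitrile containing internal standard. Non-compartmental analysis on mean concentrations.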

[10] = Half life in male Sprague-Dawley rat at 1 mg/kg, iv measured upto 24 hrs by triple quadrupole mass spectrometric analysis; type: ADME, organism-based; settings: in vivo; in short: as §4
[11] = Cmax in male Sprague-Dawley rat at 10 mg/kg, po measured upto 24 hrs by triple quadrupole mass spectrometric analysis; type: ADME, organism-based; settings: in vivo
[12] = test system: Mus musculus; assay: Protection against LPS-induced C57BL/6 mouse model of acute lung injury assessed as reduction in inflammatory cell infiltration in lung at 20 mg/kg, po administered 3 times for every 12 hrs followed by LPS stimulation at 5 mg/kg and measured after 6 hrs by immunohistochemical staining based analysis; type: functional, organism-based; settings: time 30.0 hrs
In short: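 LPS-induced ALI in C57BL/6 mice: 20 mg/kg orally three times at 12 h intervals, then intratracheal LPS 5 mg/kg, lungs taken at 6 h. F4/80 IHC: xylene deparaffinisation, citrate pH 6 retrieval for 25 min, primary antibody at 4 °C for 12 h, secondary 1:2000, DAB and hematoxylin. Viewed at ×20.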

[13] = biological target: Mitogen-activated protein kinase 9 (Homo sapiens) (UniProt P45984); assay: Inhibition of JNK2 (unknown origin) at 10 uM relative to control
[14] = test system: J774.A1; assay: Inhibition of LPS-induced NF-kappaB activation in mouse J774.A1 cells assessed as reduction in IkappaBalpha degradation at 5 to 20 uM pretreated for 2 hrs followed by LPS stimulation and measured after 30 mins by Western blot analysis; type: cell-based; settings: dose 5-20 µM, time 2.5 hrs; in short: as §2
[15] = Oral bioavailability in male Sprague-Dawley rat at 10 mg/kg measured upto 24 hrs by triple quadrupole mass spectrometric analysis; type: ADME, organism-based; settings: in vivo; in short: as §4

Chain of Mitogen-activated protein kinase 9 (Homo sapiens) (P45984 whole entry, looked up): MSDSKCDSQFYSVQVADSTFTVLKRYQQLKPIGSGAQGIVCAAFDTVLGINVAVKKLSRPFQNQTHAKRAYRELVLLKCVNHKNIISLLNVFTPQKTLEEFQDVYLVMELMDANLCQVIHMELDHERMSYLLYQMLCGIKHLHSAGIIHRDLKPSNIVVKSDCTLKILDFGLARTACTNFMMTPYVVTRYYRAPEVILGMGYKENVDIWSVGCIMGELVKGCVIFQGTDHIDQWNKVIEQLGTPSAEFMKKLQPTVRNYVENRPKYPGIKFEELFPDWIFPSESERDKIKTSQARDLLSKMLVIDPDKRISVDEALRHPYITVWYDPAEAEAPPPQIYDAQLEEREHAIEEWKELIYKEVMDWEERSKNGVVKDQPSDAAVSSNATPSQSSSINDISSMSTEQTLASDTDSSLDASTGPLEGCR

CC(=O)N1CCN(CCOc2cc(=O)oc3ccccc23)CC1
Activity [1]: Active | inhibition [2]: Active | Activity [3]: Active | inhibition [4]: -9.11% | Activity [5]: Non-Toxic | Activity [6]: Active | Activity [7]: Active | Activity [8]: Active | Cmax [9]: 2030 ng/mL | half-life [10]: 18.6 min | Cmax [11]: 1010 ng/mL | Activity [12]: Active | inhibition [13]: 5.93% | inhibition [14]: inactive | bioavailability [15]: 28.7%
